Each structure is given as a SMILES string. Active and inactive are the calls of the source. No cut-off for these calls is given here.

What is called IC50 is the point on the concentration scale where inhibition reaches its midpoint. For orientation: inhibition means the relative decrease from the control value, in per cent. Low values mean a response near the control, high ones a response far below the control.

For series [1], the target named is T1, Glucose-6-phosphate 1-dehydrogenase (Saccharomyces cerevisiae S288c, UniProt P11412).
T1 sequence (P11412 whole entry): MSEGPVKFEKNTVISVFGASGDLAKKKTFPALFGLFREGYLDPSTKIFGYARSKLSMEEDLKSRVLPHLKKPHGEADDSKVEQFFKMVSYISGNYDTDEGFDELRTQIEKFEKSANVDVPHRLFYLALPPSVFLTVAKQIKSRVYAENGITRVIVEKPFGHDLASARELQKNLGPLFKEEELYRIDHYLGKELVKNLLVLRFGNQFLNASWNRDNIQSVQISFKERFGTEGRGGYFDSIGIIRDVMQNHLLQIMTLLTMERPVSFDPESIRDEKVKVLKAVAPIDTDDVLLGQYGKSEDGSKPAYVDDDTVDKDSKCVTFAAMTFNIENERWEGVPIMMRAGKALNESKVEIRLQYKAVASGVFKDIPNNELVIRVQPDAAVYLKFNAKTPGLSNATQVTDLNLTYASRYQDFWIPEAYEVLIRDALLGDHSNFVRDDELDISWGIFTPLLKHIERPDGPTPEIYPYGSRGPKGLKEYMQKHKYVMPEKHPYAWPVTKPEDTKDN
Put plainly: Inhibition of yeast G6PD.

Series [2] has as its system 3T3-L1. In words: Inhibition of G6PD-mediated NADPH production in mouse 3T3-L1 cells at above 100 umol/L. The series is classed as cell-based. The method in brief: (§1)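 Fully differentiated 3T3-L1 adipocytes were lysed in NETN buffer and spun at 4 °C; supernatants were used at once. 1.0 µg protein was incubated at 30 °C with inhibitor (DMSO <0.2% v/v) in 0.1 mol/L Tris pH 7.5, 150 mmol/L NaCl, 6 mmol/L MgCl2, 0.5 mmol/L G6P, 0.5 mmol/L 6-phosphogluconate and 0.25 mmol/L NADP+. Total NADPH production was normalized to Bradford protein. Values are means of three independent experiments.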

The nature of series [3]: Inhibition of IDH.
Series [4] can be described thus: (§2) Inhibition of G6PD-mediated NADPH production in mouse 3T3-L1 cells. The series is classed as cell-based. The method in brief:
as §1

The test system of series [5] is 3T3-L1. In words: Ratio of IC50 for yeast G6PD to IC50 for G6PD-mediated NADPH production in mouse 3T3-L1 cells. Format: cell-based.
The target in series [6] is 6-phosphogluconate dehydrogenase, decarboxylating (Saccharomyces cerevisiae) (UniProt P38720). In words: Inhibition of 6PGD.
The subject of series [7] is 3T3-L1. Described as §2. The series is classed as cell-based. Put shortly:
as §1

A further series deals with Homo sapiens. In words: Plasma concentration in human at 50 mg, po. Conditions: in vivo.

Chain of 6-phosphogluconate dehydrogenase, decarboxylating (Saccharomyces cerevisiae) (P38720 whole entry, looked up): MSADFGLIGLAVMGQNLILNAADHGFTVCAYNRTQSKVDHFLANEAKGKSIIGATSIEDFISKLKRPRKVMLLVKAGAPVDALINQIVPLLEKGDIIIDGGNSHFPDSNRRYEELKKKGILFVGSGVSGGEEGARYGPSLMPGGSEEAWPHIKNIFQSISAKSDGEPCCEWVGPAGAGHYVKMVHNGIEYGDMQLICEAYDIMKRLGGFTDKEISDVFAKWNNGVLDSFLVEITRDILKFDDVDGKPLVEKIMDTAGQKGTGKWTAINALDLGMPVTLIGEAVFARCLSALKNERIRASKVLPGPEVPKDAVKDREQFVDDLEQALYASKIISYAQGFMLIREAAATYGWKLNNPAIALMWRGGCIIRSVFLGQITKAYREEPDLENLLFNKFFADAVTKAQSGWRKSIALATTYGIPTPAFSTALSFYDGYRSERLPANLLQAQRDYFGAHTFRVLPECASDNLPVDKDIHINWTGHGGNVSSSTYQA

In series [1], `Oc1cccc(/C=N/NC(=S)N/N=C/c2cccc(O)c2O)c1O` returned an IC50 of 56.4 µM.

In series [1], `CCOc1cccc(-c2cc(C(=O)N/N=C/c3ccccc3O)[nH]n2)c1` showed an IC50 of 21.8 µM.

In the series with 3T3-L1 [2], `C[C@]12CC[C@H](O)CC1=CC[C@@H]1[C@@H]2CC[C@]2(C)C(=O)CC[C@@H]12` displayed an inhibition of 40%.

On to `O=C(O[C@@H]1Cc2c(O)cc(O)cc2O[C@H]1c1ccc(O)c(O)c1)c1cc(O)c(O)c(O)c1` [(-)-CATECHINGALLATE], for which the IC50 in series [1] turned out to be 0.24 µM; in series [3], 6.62 µM; in series [4], 25 µM; in series [6], 1.28 µM. Further, the Ratio IC50 in the series on 3T3-L1 [5] worked out at 100.

Take `Oc1cc(O)c2c(c1)O[C@@H](c1ccc(O)c(O)c1)[C@H](O)C2` [(-)-CATECHIN]: the IC50 in series [1] and in series [3] was above 1000 µM throughout. Also, the result in the series on 3T3-L1 [7] was inactive.

Turning to `Oc1cc(O)c2c(c1)O[C@H](c1ccc(O)c(O)c1)[C@H](O)C2` [(-)-EPICATECHIN], the IC50 in series [1] and in series [3] was above 1000 µM each time. For the same compound, the outcome in the series on 3T3-L1 [7] was inactive.

As to `Oc1cc(O)c2c(c1)O[C@@H](c1cc(O)c(O)c(O)c1)[C@H](O)C2` [(-)-GALLOCATECHIN], the IC50 in series [1] and in series [3] was above 1000 µM each time. In addition, in the series on 3T3-L1 [7], the outcome was inactive.

As for `O=C(O[C@@H]1Cc2c(O)cc(O)cc2O[C@@H]1c1ccc(O)c(O)c1)c1cc(O)c(O)c(O)c1` [EPICATECHIN GALLATE], the IC50 turned out to be 0.18 µM in series [1], 10.8 µM in series [3], 25 µM in series [4] and 1.21 µM in series [6]. Besides, the Ratio IC50 in the series with 3T3-L1 [5] was found to be 100.

For the compound `Oc1cc(O)c2c(c1)O[C@H](c1cc(O)c(O)c(O)c1)[C@H](O)C2` [EPIGALLOCATECHIN], the IC50 in series [1] and in series [3] was above 1000 µM in each case. In addition, the result with 3T3-L1 [7] was inactive.

With `O=C(O[C@@H]1Cc2c(O)cc(O)cc2O[C@@H]1c1cc(O)c(O)c(O)c1)c1cc(O)c(O)c(O)c1` [EPIGALOCATECHIN GALLATE], the IC50 in series [1] was found to be 0.25 µM; in series [3], 6.44 µM; in series [4], 25 µM; in series [6] it was 0.72 µM. Also, the Ratio IC50 in the series with 3T3-L1 [5] was found to be 100. The same compound registered a concentration in the series on Homo sapiens of 300 nM.

As to `O=C(O[C@@H]1Cc2c(O)cc(O)cc2O[C@H]1c1cc(O)c(O)c(O)c1)c1cc(O)c(O)c(O)c1` [GALLOCATECHIN GALLATE], the IC50 in series [1] stood at 0.23 µM; in series [3], 2.72 µM; in series [4], 25 µM; in series [6], 1.45 µM. Moreover, in the series on 3T3-L1 [5], the Ratio IC50 was determined as 100.

Source of the values: ChEMBL document CHEMBL1143070, “Catechin gallates are NADP+-competitive inhibitors of glucose-6-phosphate dehydrogenase and other enzymes that employ NADP+ as a coenzyme” (Bioorg Med Chem, 2008).
